Source: ChEMBL document CHEMBL1140030, “Spin trapping experiments with different carbamoyl-substituted EMPO derivatives” (Bioorg Med Chem, 2008)

Key:
[1] = Antioxidant spin trapping activity assessed as hydroxyl radical adducts formation by Fenton system; type: physicochemical
In short: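 Hydroxyl adducts: spin trap (40 mM, initial) with Fenton mix of FeSO4 (1 mM), EDTA (2 mM), H2O2 (0.2%); after 10 s diluted 1:1 with 300 mM phosphate buffer pH 7.4 containing 20 mM DTPA; ESR at sweep 80 G, modulation 0.21 G, microwave 20 mW, time constant 0.08 s, gain 2×10^4, 57 G/min.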

[2] = Antioxidant spin trapping activity assessed as carbon centered radical adduct formation from formate; type: physicochemical
In short: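 CO2 anion radical adducts: spin trap (40 mM, init. conc.) with FeSO4 (1 mM), EDTA (2 mM), H2O2 (0.2%) in aqueous sodium formate (200 mM); reaction stopped after 10 s by 1:1 dilution into 300 mM phosphate buffer pH 7.4 with 20 mM DTPA, then ESR spectrum recorded (sweep width 80 G).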

[3] = Partition coefficient, P in n-octanol/phosphate buffer at pH 7.0
[4] = Antioxidant spin trapping activity assessed as alkoxyl radical adducts formation from ethanol; type: physicochemical
In short: (§1)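 Alkoxyl adducts by nucleophilic addition: spin trap (1 M, init. conc., in methanol or ethanol) incubated 10 s with FeCl3 (2 mM in the alcohol), then stopped by 1:20 dilution with phosphate buffer (0.3 M, pH 7.4, 20 mM DTPA); ESR recorded at 9.7 GHz, sweep width 80 G.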

[5] = Antioxidant spin trapping activity assessed as carbon centered radical adduct formation from methanol; type: physicochemical
In short: (§2)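 Fenton-type generation of alcohol-derived carbon radicals: spin trap (40 mM, init. conc.), FeSO4 (1 mM), EDTA (2 mM), H2O2 (0.2%) in methanol or ethanol/water; stopped after 10 s by 1:1 dilution with 300 mM phosphate buffer pH 7.4 containing 20 mM DTPA; ESR: sweep 80 G, modulation 0.21 G, 20 mW, gain 4×10^4, 57 G/min.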

[6] = Antioxidant spin trapping activity assessed as carbon centered radical adduct formation from ethanol; type: physicochemical; in short: as §2
[7] = Antioxidant spin trapping activity assessed as alkoxyl radical adducts formation from methanol; type: physicochemical; in short: as §1

Row | SMILES | Activity [1] | Activity [2] | P [3] | Activity [4] | Activity [5] | Activity [6] | Activity [7]
1 | CCCCC1(C(N)=O)CCC=[N+]1[O-] (stereo unspecified) | Active | Active | 0.668 | – | – | – | –
2 | CC1(C(N)=O)CCC=[N+]1[O-] (stereo unspecified) | – | – | 0.016 | – | – | – | –
3 | CCCC1(C(N)=O)CCC=[N+]1[O-] (stereo unspecified) | Active | Active | 0.211 | Active | Active | Active | –
4 | CCCCCC1(C(N)=O)CCC=[N+]1[O-] (stereo unspecified) | Active | Active | 2.72 | Active | Active | Active | Active
5 | CCOC(=O)C1(C)CCC=[N+]1[O-] (stereo unspecified) | – | – | 0.15 | – | – | – | –
6 | CCC1(C(N)=O)CCC=[N+]1[O-] (stereo unspecified) | Active | Active | 0.056 | – | – | – | –
